Experimental data from ChEMBL document CHEMBL1123855, “Synthesis of glycopyranosylphosphonate analogues of certain natural nucleoside diphosphate sugars as potential inhibitors of glycosyltransferases” (J Med Chem, 1987).
Calls of active or inactive are those of the source.

How the values were obtained:
Vero [1] = test: In vitro antiviral activity was evaluated against vero cell lines infected with visna virus; non toxic at concentrations as high as 50000 uM; type: functional, cell-based; settings: Chlorocebus sabaeus
Vero [2] = test: In vitro antiviral activity was evaluated against vero cell lines infected with herpes simplex virus type-2; non toxic at concentrations as high as 50000 uM; type: functional, cell-based; settings: Chlorocebus sabaeus
Vero [3] = test: In vitro antiviral activity was evaluated against vero cell lines infected with adenovirus type 2; non toxic at concentrations as high as 50000 uM; type: functional, cell-based; settings: Chlorocebus sabaeus
L1210 = test: In vitro antitumor activity was evaluated against L1210 leukemia cell lines; No activity; type: functional, cell-based; settings: Mus musculus
WIL2 [4] = test: In vitro antitumor activity was evaluated against human B-lymphoblastic leukemia cell lines; Slight activity; type: functional, cell-based
CCRF-CEM [5] = test: In vitro antitumor activity was evaluated against human T-lymphoblastic leukemia cell lines; Slight activity; type: functional, cell-based
Vero [6] = test: In vitro antiviral activity was evaluated against vero cell lines infected with Parainfluenza virus type 3; non toxic at concentrations as high as 50000 uM; type: functional, cell-based; settings: Chlorocebus sabaeus
Vero [7] = test: In vitro antiviral activity was evaluated against vero cell lines infected with rhino virus; non toxic at concentrations as high as 50000 uM; type: functional, cell-based; settings: Chlorocebus sabaeus
CCRF-CEM [8] = test: In vitro antitumor activity was evaluated against human T-lymphoblastic leukemia cell lines; no = No activity; type: functional, cell-based
WIL2 [9] = test: In vitro antitumor activity was evaluated against human B-lymphoblastic leukemia cell lines; no = No activity; type: functional, cell-based
Vero [10] = test: In vitro antiviral activity was evaluated against vero cell lines infected with influenza virus; Slightly active at concentrations as high as 50000 uM; type: functional, cell-based; settings: Chlorocebus sabaeus
[11] = molecular target: N-acetyllactosaminide alpha-1,3-galactosyltransferase (Mus musculus) (UniProt P23336); test: Inhibition of galactosyltransferase activity secreted by L1210 leukemia cells grown in mouse peritoneal ascites at 20 ug/mL (35 uM); type: cell-based
N-acetyllactosaminide alpha-1,3-galactosyltransferase (Mus musculus), sequence (P23336 whole entry): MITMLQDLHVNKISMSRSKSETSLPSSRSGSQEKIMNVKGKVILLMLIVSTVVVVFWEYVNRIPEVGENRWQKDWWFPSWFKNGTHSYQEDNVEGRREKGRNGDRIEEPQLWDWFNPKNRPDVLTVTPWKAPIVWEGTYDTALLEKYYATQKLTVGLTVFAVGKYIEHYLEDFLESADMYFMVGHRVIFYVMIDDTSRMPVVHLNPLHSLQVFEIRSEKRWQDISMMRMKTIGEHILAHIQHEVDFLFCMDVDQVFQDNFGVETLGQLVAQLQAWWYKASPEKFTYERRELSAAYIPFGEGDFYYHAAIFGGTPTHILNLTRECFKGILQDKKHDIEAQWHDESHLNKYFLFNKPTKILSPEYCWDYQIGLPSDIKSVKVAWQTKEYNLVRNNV
Outline: (§1)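 Galactosyltransferase from cell-free ascites fluid of DBA/2J mice implanted 5-7 days earlier with 10^5 L1210 cells, cells removed by centrifugation. Medium: ovalbumin 1 mg/mL acceptor, 0.1 M cacodylate pH 7.0, 10 mM MnCl2, 2 mM AMP, inhibitor 20 or 50 ug/mL, UDP-galactose varied 1-80 uM plus UDP-[3H]galactose. 30 min, 37 °C. Stopped with PTA/HCl; washed precipitate scintillation-counted. Duplicates.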

[12] = molecular target: N-acetyllactosaminide alpha-1,3-galactosyltransferase (Mus musculus) (UniProt P23336); test: Inhibition of galactosyltransferase activity secreted by L1210 leukemia cells grown in mouse peritoneal ascites at 50 ug/mL (89 uM); type: cell-based; outline: as §1

Nc1ncnc2c1ncn2C1O[C@H](COP(=O)(O)OP(=O)(O)C2O[C@H](CO)[C@@H](O)[C@H](O)[C@H]2O)[C@@H](O)[C@H]1O (stereo partly drawn)
active: Cytotoxiciy (WIL2 [4]) Weak activity | Cytotoxiciy (CCRF-CEM [5]) Weak activity
inactive: Activity (Vero [1]) | Activity (Vero [2]) | Activity (Vero [3]) | Cytotoxiciy (L1210) No activity | Activity (Vero [6]) | Activity (Vero [7])

O=P(O)(O)[C@H]1O[C@@H](CO)[C@@H](O)[C@H](O)[C@@H]1O
inactive: Cytotoxiciy (CCRF-CEM [8]) No activity | Cytotoxiciy (WIL2 [9]) No activity | Activity (Vero [1]) | Activity (Vero [10]) | Activity (Vero [2]) | Activity (Vero [3]) | Cytotoxiciy (L1210) No activity | Activity (Vero [6])
active: Activity (Vero [7]) Slightly active

O=P(O)(O)[C@H]1O[C@@H](CO)[C@H](O)[C@H](O)[C@@H]1O (stereo in doubt; 17)
inactive: Cytotoxiciy (CCRF-CEM [8]) No activity | Cytotoxiciy (WIL2 [9]) No activity | Activity (Vero [1]) | Activity (Vero [2]) | Activity (Vero [3]) | Cytotoxiciy (L1210) No activity | Activity (Vero [6]) | Activity (Vero [7])

O=P(O)(O)[C@H]1O[C@@H](CO)[C@H](O)[C@H](O)[C@@H]1O (stereo in doubt; 19)
inactive: Cytotoxiciy (CCRF-CEM [8]) No activity | Cytotoxiciy (WIL2 [9]) No activity | Activity (Vero [1]) | Activity (Vero [2]) | Activity (Vero [3]) | Cytotoxiciy (L1210) No activity | Activity (Vero [6]) | Activity (Vero [7])

CC(=O)OP(=O)(O)C1OC(COCc2ccccc2)C(OCc2ccccc2)C(OCc2ccccc2)C1OCc1ccccc1 (stereo not drawn)
inactive: Cytotoxiciy (CCRF-CEM [8]) No activity | Cytotoxiciy (WIL2 [9]) No activity | Activity (Vero [1]) | Activity (Vero [2]) | Activity (Vero [3]) | Cytotoxiciy (L1210) No activity | Activity (Vero [6]) | Activity (Vero [7])

O=c1ccn(C2O[C@H](COP(=O)(O)OP(=O)(O)C3O[C@H](CO)[C@@H](O)[C@H](O)[C@H]3O)[C@@H](O)[C@H]2O)c(=O)[nH]1 (stereo partly drawn)
58%: inhibition [12]
50%: inhibition [11]
